From PubChem
In the library only some 9.6% were active in any assay of this set; here they are far more common.
Lmaj promast = Leishmania major promastigote growth inhibition; Leishmania major promastigotes, resazurin fluorescence viability; inhibition, % at 10 µM; 200,000 compounds, 9% hits; AID 1063; in the data active means inhibition above about 50%;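 further: promastigotes grown with compound for 44 hours at 28 °C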
bCat nuc transl = modulators of beta-catenin nuclear translocation | HeLa beta-catenin nuclear translocation, immunofluorescence imaging | nuclear translocation activity, % at 5 µM | 190,000 compounds, 0.3% hits | AID 1665;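 active means nuclear translocation activity above 50% at 5 µM, with a well cell count of 50 or more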;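 further: per-cell ratio of nuclear to cytoplasmic median beta-catenin stain intensity; plate controls were DMSO negative control for no effect and GSK-3 inhibitor IX positive control for full effect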
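assay system = human HeLa cells, endogenous beta-catenin | times = compound treatment 24 h, 37°C, 5% CO2 | detection = Anti-beta-catenin immunofluorescence on PFA-fixed, Triton-permeabilized cells, DAPI nuclei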
APP 5UTR inh = APP translation inhibition | AID 1285 | SH-SY5Y APP 5'UTR-luciferase reporter, luminescence | inhibition, % at 2 µM | 190,000 compounds, 0.82% hits;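 active means inhibition above a set limit, derived from the sample mean plus 3 SD, cut at about 45% in these data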
BaF3 tox = parental Ba/F3 viability inhibition as JAK2V617F counter-screen. CellTiter-Glo ATP luminescence. inhibition, % at 5.6 µM. 220,000 compounds, 1.1% hits. AID 1486;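 active means inhibition above a per-campaign cutoff, the mean inhibition of all tested compounds plus 3 SD, cut at about 27% in these data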;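 further: 0% = DMSO wells and 100% = JAK Inhibitor I control wells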
MT stabilizer = stabilizes microtubules in HeLa cells. HeLa tubulin immunostaining HCS, 24 h; share of cells brighter than vehicle mean+2SD. % tubulin-high responders, % at 10 µM. 200,000 compounds, 0.83% hits;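 active means plate Z-score above 3 for both tubulin-high and condensed-nucleus cell shares, with cell loss under 80%, at 10 µM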;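 further: anti alpha tubulin signal scored within the nucleus-defined area of each cell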
Ba/F3 V617F tox = reduce viability of Ba/F3 cells dependent on JAK2V617F. Ba/F3 EpoR-JAK2V617F viability, ATP luminescence. inhibition, % at 5.6 µM. 220,000 compounds, 1.1% hits. AID 1446;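 active means inhibition above the campaign mean plus 3 SD over all tested compounds, cut at about 24% in these data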;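 further: cytokine-independent growth of Ba/F3 cells driven by EpoR plus mutant JAK2; 0% = DMSO-treated cells and 100% = JAK inhibitor I control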
* hit, by the source's call; x = not tested or not shown.

SMILES	Lmaj promast	bCat nuc transl	APP 5UTR inh	BaF3 tox	MT stabilizer	Ba/F3 V617F tox
CCOc1ccccc1N(CC(=O)Nc1ccccc1C(=O)O)S(C)(=O)=O	-5	-1	-7	0	2	0
CC(C)CCN1CCN(Cc2nc3ccccc3s2)CC1CCO (centres undefined)	82*	2	8	3	2	-2
C1CN=C(NC23CC4CC(CC(C4)C2)C3)C1	-6	1	20	-1	6	-3
Cc1ccc(NC(=O)c2cc(N3CCOCC3)nc3ccccc23)cc1	5	-5	-3	2	24*	-3
Brc1ccc(-c2nnc3sc(CN4CCC5(CC4)OCCO5)cn23)cc1	-3	0	-13	6	3	4
CN1CCN(c2ccccc2NC(=O)c2cc3ccccc3o2)CC1	68*	x	-18	8	4	0
COc1ccc2[nH]c(=O)c(CN(Cc3cccs3)C(=S)Nc3cccc(C)c3)cc2c1	100*	3	13	2	3	-3
c1ccc(N(c2ccccc2)c2nc(N3CCCC3)nc(-n3ccnc3)n2)cc1	98*	-3	-2	1	4	-3
Cc1cccc(N2CC(O)(c3cccs3)[N+]3=C2CCCC3)c1C (centres undefined)	30	-2	-5	36*	7	24*
CCOC(=O)c1sc(NC(=O)CSc2nncn2C)nc1C	1	-4	-22	5	7	3
CCN(CC)S(=O)(=O)c1cc([N+](=O)[O-])ccc1NNC(=O)Nc1ccccc1OC	80*	x	8	1	3	-1
CCOC(=O)C1(Cc2ccc(OC)cc2)CCN(C(=O)C2=CCCC2)CC1	-2	0	-19	1	3	4
Cc1[nH]c2ccccc2c1CN1CCC(Cc2ccccc2)CC1	100*	3	5	7	2	13
COc1cc(NS(=O)(=O)c2ccc(NC(=O)/C=C/c3ccc([N+](=O)[O-])cc3)cc2)ncn1	12	0	-13	11	4	2
Cc1cc(C)n(C2CCCCC2OC(=O)CCc2ccccc2)n1 (centres undefined)	x	0	x	7	x	-5
COc1ccc(OCCNC(=S)Nc2cccc3ccccc23)cc1	3	0	-36	6	3	3
CN1CCc2cc3c(c4c2[C@H]1[C@H](O)c1ccccc1-4)OCO3	96*	x	4	65*	3	65*
Cn1cc(CC(=O)N2CCN(c3ccccc3F)CC2)c2ccccc21	-2	x	-9	9	3	-2
COc1ccccc1C1=Nn2c(COc3ccccc3)nnc2SC1	4	0	17	5	4	0
CN1CCCN(S(=O)(=O)c2ccc(Cl)c(Cl)c2)CC1	82*	-1	-1	6	3	3
Cc1cccc(NC(=O)c2ccc(CN3CCc4ccccc4C3)cc2)c1C	57*	1	19	4	4	2
c1ccc2c(c1)Nc1cc3ccccc3cc1S2	x	-3	x	2	x	4
CCOC(=O)c1c(NC(=O)c2ccc(N3C(=O)[C@@H]4[C@H](C3=O)[C@H]3C=C[C@@H]4C3)cc2)sc2c1CCCC2	3	3	14	1	2	-3
O=[N+]([O-])c1ccc(NCCCNS(=O)(=O)c2ccccc2)c(Cl)c1	64*	1	12	7	4	6
CC(Cl)C(=O)c1c[nH]c2ccccc12 (centres undefined)	6	0	0	4	3	-1
CCOC(=O)CC(=O)CSc1ccc2nnc(-c3ccc(F)cc3)n2n1	5	-4	-1	2	6	-3
Cc1sc2ncnc(NCc3ccccc3)c2c1C	42	2	-5	35*	4	13
CSc1ccc(/C=C/C(=O)c2ccc(NC(=O)Cc3ccccc3)cc2)cc1	91*	0	-2	9	2	-1
CCCOc1ccc(C(=O)NCCC(=O)NCCCC(=O)O)cc1	x	3	x	2	x	1
O=C(NCC(c1cccnc1)N1CCN(c2ccccc2F)CC1)c1cccc(Cl)c1 (centres undefined)	94*	x	-7	3	1	-3
